Reference: ChEMBL document CHEMBL1147559, “Synthesis and antitumor evaluation of benzoylphenylurea analogs” (Bioorg Med Chem Lett, 2004)

Tests used:
Type in all cases: functional, cell-based
HEp-2 [1] = assay: Cytotoxicity of compound against growth of human Hep2 cell line
Procedure, shortened: (§1)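 MTT dye-conversion assay. Cells kept in monolayer at 37 °C in humidified 5% CO2, trypsinized, seeded at 5 × 10³ cells/well and grown 24 h. Then treated 96 h with exponentially increasing drug concentrations in 10% FBS; compound stocks in DMSO. MTT (5 mg/mL in PBS) added for 3 h at 37 °C. Medium replaced with DMSO and OD read at 570 nm.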

PANC-1 = assay: Inhibitory concentration of compound against growth of human Panc-1 cell line; Resistant; procedure, shortened: as §1
SNU-308 = assay: Inhibitory concentration of compound against growth of human SNU-308 cell line; Resistant; procedure, shortened: as §1
HEp-2 [2] = assay: Inhibitory concentration of compound against growth of human Hep2 cell line; Resistant; procedure, shortened: as §1
BXPC-3 [3] = assay: Inhibitory concentration of compound against growth of human BxPC3 cell line; Resistant; procedure, shortened: as §1
HuCCT-1 = assay: Inhibitory concentration of compound against growth of human HuCCT-1 cell line; Resistant; procedure, shortened: as §1
A-431 = assay: Inhibitory concentration of compound against growth of human A431 cell line; Resistant; procedure, shortened: as §1
MIA PaCa-2 [4] = assay: Inhibitory concentration of compound against growth of human MIA PaCa cell line; Resistant; procedure, shortened: as §1
HN006 cell line = assay: Inhibitory concentration of compound against growth of human HN006 cell line; Resistant; procedure, shortened: as §1
HEp-2 [5] = assay: Inhibitory concentration of compound against growth of human Hep2 cell line; procedure, shortened: as §1
MIA PaCa-2 [6] = assay: Inhibitory concentration of compound against growth of human Mia-Paca cell line; procedure, shortened: as §1
BXPC-3 [7] = assay: Inhibitory concentration of compound against growth of human BxPC3 cell line; procedure, shortened: as §1

Cc1cc(NC(=O)N(C)C(=O)c2ccccc2NC(=O)N(C)C(=O)c2ccccc2N)ccc1Oc1ncc(Br)cn1 was tested, and the IC50 (HEp-2 [1]) was 5000 nM.

In the case of Cc1cc(NC(=O)N(C)C(=O)c2ccccc2N)ccc1Oc1ncc(Br)cn1, the IC50 (HEp-2 [1]) is reported as 5000 nM.

With CNc1ccccc1C(=O)N(C)C(=O)Nc1ccc(Oc2ncc(Br)cn2)c(C)c1 the Activity (PANC-1) was “Resistant”, the Activity (SNU-308) was “Resistant” and the Activity (HEp-2 [2]) was “Resistant”. For the same compound, the Activity (BXPC-3 [3]) was “Resistant”, the Activity (HuCCT-1) was “Resistant” and the Activity (A-431) was “Resistant”. The Activity (MIA PaCa-2 [4]) was “Resistant” and the Activity (HN006 cell line) was “Resistant”.

With CNc1ccccc1C(=O)NC(=O)Nc1ccc(Oc2ncc(Br)cn2)c(C)c1 the IC50 (HEp-2 [5]) was 1000 nM, the IC50 (MIA PaCa-2 [6]) was 1000 nM and the IC50 (BXPC-3 [7]) was 1000 nM.
